According to ChEMBL document CHEMBL4177749, “A Synthetic Dual Drug Sideromycin Induces Gram-Negative Bacteria To Commit Suicide with a Gram-Positive Antibiotic” (J Med Chem, 2018):
In brackets after ≈: the same amount, converted by molar mass.

Tests used:
Acinetobacter baumannii [1] = assay: Antibacterial activity against Acinetobacter baumannii ATCC 17978 transfected with pNT255:ADC-1 after 18 hrs by broth microdilution method; type: functional; settings: ATCC 17978, 18 h
Escherichia coli = assay: Antibacterial activity against Escherichia coli DC0 after 18 hrs by broth microdilution method; type: functional; settings: DC0, 18 h
Acinetobacter baumannii [2] = assay: Antibacterial activity against Acinetobacter baumannii ATCC 17961 clinical isolate after 18 hrs by broth microdilution method; type: functional; settings: ATCC 17961, 18 h
Acinetobacter baumannii [3] = assay: Antibacterial activity against Acinetobacter baumannii ATCC 17978 transfected with pNT255 after 18 hrs by broth microdilution method; type: functional; settings: ATCC 17978, 18 h
Acinetobacter baumannii [4] = assay: Antibacterial activity against Acinetobacter baumannii ATCC BAA 1793 clinical isolate after 18 hrs by broth microdilution method; type: functional; settings: ATCC BAA 1793, 18 h
Pseudomonas aeruginosa [5] = assay: Antibacterial activity against wild type Pseudomonas aeruginosa KW799 after 18 hrs by broth microdilution method; type: functional; settings: KW799, 18 h
Acinetobacter baumannii [6] = assay: Antibacterial activity against Acinetobacter baumannii ATCC 17978 after 18 hrs by broth microdilution method; type: functional; settings: ATCC 17978, 18 h
Acinetobacter baumannii [7] = assay: Antibacterial activity against Acinetobacter baumannii ATCC BAA 1797 clinical isolate after 18 hrs by broth microdilution method; type: functional; settings: ATCC BAA 1797, 18 h
Acinetobacter baumannii [8] = assay: Antibacterial activity against Acinetobacter baumannii ATCC BAA 1800 clinical isolate after 18 hrs by broth microdilution method; type: functional; settings: ATCC BAA 1800, 18 h
Pseudomonas aeruginosa [9] = assay: Antibacterial activity against Pseudomonas aeruginosa by broth microdilution method; type: functional
Pseudomonas aeruginosa [10] = assay: Antibacterial activity against Pseudomonas aeruginosa ATCC 27853 by broth microdilution method; type: functional
Pseudomonas aeruginosa [11] = assay: Antibacterial activity against Pseudomonas aeruginosa PAO1 ATCC […] by broth microdilution method; type: functional
Beta-lactamase = Beta-lactamase (Acinetobacter baumannii, UniProt Q9L4R5); assay: Drug metabolism assessed as Acinetobacter baumannii ADC-1-mediated (S)-N-((3-(3-Fluoro-4-(4-glycylpiperazin-1-yl)phenyl)-2-oxooxazolidin-5-yl)methyl)acetamide release at 20 uM after 40 mins by LC/MS method; type: ADME
Summary of the method: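 Purified ADC-1 β-lactamase (expressed as described earlier) […] with 20 μM conjugate in 50 mM sodium phosphate, pH 7.4, 1% DMSO final, room temperature, 40 min. Release of the oxazolidinone followed by LC/MS. Controls run under the same conditions: conjugate alone (20 μM) and enzyme alone (1 μM).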

Compound	MIC (Acinetobacter baumannii [1]) [µM]	MIC (Escherichia coli) [µM]	MIC (Acinetobacter baumannii [2]) [µM]	MIC (Acinetobacter baumannii [3]) [µM]	MIC (Acinetobacter baumannii [4]) [µM]	MIC (Pseudomonas aeruginosa [5]) [µM]	MIC (Acinetobacter baumannii [6]) [µM]	MIC (Acinetobacter baumannii [7]) [µM]	MIC (Acinetobacter baumannii [8]) [µM]	MIC (Pseudomonas aeruginosa [9]) [µM]	MIC (Pseudomonas aeruginosa [10]) [µM]	MIC (Pseudomonas aeruginosa [11]) [µM]	Drug metabolism (Beta-lactamase)
CC(=O)NC[C@H]1CN(c2ccc(N3CCN(C(=O)CNC(=O)CN(CCCCNC(=O)c4cccc(O)c4O)C(=O)c4cccc(O)c4O)CC3)c(F)c2)C(=O)O1	> 50	> 50	> 50	> 50	> 50	> 50	> 50	> 50	> 50	–	–	–	–
CC(=O)Oc1cccc(C(=O)NCCCCN(CC(=O)N[C@@H](C(=O)N[C@@H]2C(=O)N3[C@@H]2SC(C)(C)[C@@H]3C(=O)O)c2ccc(O)cc2)C(=O)c2cccc(OC(C)=O)c2OC(C)=O)c1OC(C)=O	–	–	–	–	–	–	–	–	–	0.02 to 0.16 (≈ 0.0187 to 0.149 µg/mL)	–	–	–
CC(O)C(NCC(=O)NC(=O)C(CCCNC(=O)CCCCCCCCC(=O)NC(C(=O)N[C@@H]1C(=O)N2[C@@H]1SC(C)(C)[C@@H]2C(=O)O)c1ccccc1)NC(=O)C(CCCN(O)C=O)NC(=O)C(CO)NC(=O)C1CCN=C2C(NC(=O)CCC(N)=O)=Cc3cc(O)c(O)cc3N21)C(=O)NC(CO)C(=O)NC1CCCN(O)C1=O (stereo partly specified)	–	–	–	–	–	–	–	–	–	–	0.024 (≈ 0.0386 µg/mL)	> 100	–
CC(=O)NC[C@H]1CN(c2ccc(N3CCN(C(=O)CNC(=O)OCC4=C(C(=O)O)N5C(=O)[C@@H](NC(=O)C(NC(=O)CN(CCCCNC(=O)c6cccc(O)c6O)C(=O)c6cccc(O)c6O)c6ccccc6)[C@H]5SC4)CC3)c(F)c2)C(=O)O1 (stereo partly specified)	6 (≈ 7.1 µg/mL)	< 0.025	0.8 (≈ 0.947 µg/mL)	0.4 (≈ 0.473 µg/mL)	0.8 to 16 (≈ 0.947 to 18.9 µg/mL)	0.2 to 0.4 (≈ 0.237 to 0.473 µg/mL)	0.4 (≈ 0.473 µg/mL)	6.25 (≈ 7.39 µg/mL)	0.8 (≈ 0.947 µg/mL)	–	–	–	Metabolite_Detected
CC(=O)NC[C@H]1CN(c2ccc(N3CCN(C(=O)CN)CC3)c(F)c2)C(=O)O1	> 500	> 50	> 50	> 500	> 50	> 50	> 500	> 50	> 50	–	–	–	–
CC(=O)NC[C@H]1CN(c2ccc(N3CCN(C(=O)CO)CC3)c(F)c2)C(=O)O1 [EPEREZOLID]	> 50	–	–	> 50	–	–	> 50	–	–	–	–	–	–

Continued, in another order:

MIC (Acinetobacter baumannii [1]) [µM]	MIC (Escherichia coli) [µM]	MIC (Acinetobacter baumannii [2]) [µM]	MIC (Acinetobacter baumannii [3]) [µM]	MIC (Acinetobacter baumannii [4]) [µM]	MIC (Pseudomonas aeruginosa [5]) [µM]	MIC (Acinetobacter baumannii [6]) [µM]	MIC (Acinetobacter baumannii [7]) [µM]	MIC (Acinetobacter baumannii [8]) [µM]	MIC (Pseudomonas aeruginosa [9]) [µM]	MIC (Pseudomonas aeruginosa [10]) [µM]	MIC (Pseudomonas aeruginosa [11]) [µM]	Compound	Drug metabolism (Beta-lactamase)
> 50	< 0.025	0.8 (≈ 0.645 µg/mL)	0.4 (≈ 0.322 µg/mL)	12.5 (≈ 10.1 µg/mL)	0.4 (≈ 0.322 µg/mL)	0.4 (≈ 0.322 µg/mL)	> 50	25 (≈ 20.1 µg/mL)	–	–	–	CC(=O)OCC1=C(C(=O)O)N2C(=O)[C@@H](NC(=O)C(NC(=O)CN(CCCCNC(=O)c3cccc(O)c3O)C(=O)c3cccc(O)c3O)c3ccccc3)[C@H]2SC1 (stereo partly specified)	–
> 50	> 50	> 50	> 50	> 50	> 50	> 50	> 50	> 50	–	–	–	CC(=O)NC[C@H]1CN(c2ccc(N3CCN(C(=O)CNC(=O)OCC4=C(C(=O)O)N5C(=O)[C@@H](NC(=O)C(N)c6ccccc6)[C@H]5SC4)CC3)c(F)c2)C(=O)O1 (stereo partly specified)	–
> 50	50 (≈ 20.3 µg/mL)	> 50	> 50	> 50	> 50	> 50	> 50	> 50	–	–	–	CC(=O)OCC1=C(C(=O)O)N2C(=O)[C@@H](NC(=O)C(N)c3ccccc3)[C@H]2SC1 (stereo partly specified)	–
